Test results published in ChEMBL document CHEMBL3132796 (Medchemcomm, 2013).
Activity calls are given as the source filed them. The calls are words filed in the database; no cut-off is given here.

Assays:
[1] = target: T1, Sphingosine kinase 2 (Homo sapiens) (UniProt Q9NRA0); assay: Inhibition of purified SK2 (unknown origin) using sphingosine and [gamma-32P]ATP as substrate at 50 uM after 30 mins relative to control
T1 sequence (whole entry): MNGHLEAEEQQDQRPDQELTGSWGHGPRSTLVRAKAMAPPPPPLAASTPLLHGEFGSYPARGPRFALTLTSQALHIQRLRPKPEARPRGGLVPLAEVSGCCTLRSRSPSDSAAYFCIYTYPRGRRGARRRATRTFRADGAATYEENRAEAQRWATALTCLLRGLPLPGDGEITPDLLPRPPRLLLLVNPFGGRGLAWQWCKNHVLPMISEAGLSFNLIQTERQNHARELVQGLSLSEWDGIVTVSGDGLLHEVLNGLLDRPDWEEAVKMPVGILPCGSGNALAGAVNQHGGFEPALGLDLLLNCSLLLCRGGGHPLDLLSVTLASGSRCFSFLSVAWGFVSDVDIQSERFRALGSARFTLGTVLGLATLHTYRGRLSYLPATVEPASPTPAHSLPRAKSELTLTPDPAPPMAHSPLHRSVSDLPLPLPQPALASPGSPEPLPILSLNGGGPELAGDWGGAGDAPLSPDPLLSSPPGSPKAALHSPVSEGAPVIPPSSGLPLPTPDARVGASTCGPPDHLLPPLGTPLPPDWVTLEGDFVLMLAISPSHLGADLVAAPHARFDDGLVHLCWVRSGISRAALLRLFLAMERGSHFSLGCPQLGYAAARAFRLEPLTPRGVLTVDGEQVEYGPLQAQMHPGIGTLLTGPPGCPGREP
Method in brief: (§1)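 Buffer: 20 mM Tris pH 7.4 with EDTA, phosphatase and protease inhibitors, 20% glycerol and 400 mM KCl. Inhibitors were added in DMSO; control was 5% v/v DMSO.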

[2] = target: T1, Sphingosine kinase 2 (Homo sapiens); assay: Activity at purified SK2 (unknown origin) using ATP at 250 uM relative to control
[3] = target: T2, Sphingosine kinase 1 (Homo sapiens, UniProt Q9NYA1); assay: Activity at recombinant SK1 (unknown origin) using ATP at 250 uM relative to control
T2 sequence (Q9NYA1 whole entry): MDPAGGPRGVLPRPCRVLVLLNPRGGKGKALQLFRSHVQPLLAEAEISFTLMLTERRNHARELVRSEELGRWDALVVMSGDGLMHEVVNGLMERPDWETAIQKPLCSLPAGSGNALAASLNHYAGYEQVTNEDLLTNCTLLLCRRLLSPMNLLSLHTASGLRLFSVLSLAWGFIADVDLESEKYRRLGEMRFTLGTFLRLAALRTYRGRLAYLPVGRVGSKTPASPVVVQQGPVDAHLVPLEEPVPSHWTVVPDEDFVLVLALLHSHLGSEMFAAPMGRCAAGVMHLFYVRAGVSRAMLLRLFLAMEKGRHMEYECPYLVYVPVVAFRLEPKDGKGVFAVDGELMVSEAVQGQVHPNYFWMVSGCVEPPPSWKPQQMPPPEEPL

[4] = target: T3, Sphingosine kinase 2 (Homo sapiens, UniProt Q9NRA0); assay: Inhibition of SK2 (unknown origin)
T3 sequence (Q9NRA0 whole entry): T1 sequence (whole entry)
Method in brief: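 Purified SK2 (37 ng) run 30 min at 30 °C with 10 µM sphingosine complexed to fatty-acid-free BSA (0.2 mg/mL final) and 250 µM [γ-32P]ATP in 10 mM MgCl2. Buffer: 20 mM Tris pH 7.4 with phosphatase/protease inhibitors and 400 mM KCl. Inhibitor added in DMSO; control 5% v/v DMSO. Sphingosine level matches the SK2 Km.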

[5] = system: PAMSC; assay: Inhibition of DNA synthesis in human PAMSC cells assessed as [3H]-thymidine incorporation into DNA at 100 nM to 1 uM after 24 hrs; format: functional, cell-based
Method in brief: (§2)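 Pulmonary arterial smooth muscle cells were grown to 60% confluency and quiesced 24 h in basal medium with 0.1% eFCS. They were then treated with inhibitor in DMSO (vehicle 0.1% DMSO) for 48 h in complete medium, with [3H]-thymidine (0.25 µCi/mL) added for the final 24 h. Cells were washed with TCA, solubilised in SDS/NaOH and counted by scintillation. Each concentration was run in triplicate.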

[6] = target: T3, Sphingosine kinase 2; assay: Inhibition of purified SK2 (unknown origin) using sphingosine and [gamma-32P]ATP as substrate after 30 mins; method in brief: as §1
[7] = Decrease of SK1 expression in human PAMSC cells at 10 uM after 24 hrs by Western blot analysis in presence of proteasomal inhibitor MG132; format: functional, cell-based
[8] = target: T2, Sphingosine kinase 1; assay: Inhibition of recombinant SK1 (unknown origin) using sphingosine and [gamma-32P]ATP as substrate after 30 mins
[9] = Decrease of SK1 expression in human PAMSC cells at 10 uM after 24 hrs by Western blot analysis; format: functional, cell-based
[10] = system: PAMSC; assay: Inhibition of DNA synthesis in human PAMSC cells assessed as [3H]-thymidine incorporation into DNA at 300 nM after 24 hrs; format: functional, cell-based; method in brief: as §2
[11] = target: T1, Sphingosine kinase 2 (Homo sapiens); conditions: 1.5 uM
[12] = target: T1, Sphingosine kinase 2 (Homo sapiens); conditions: 50 uM
[13] = system: PAMSC; conditions: Homo sapiens, 10 to 100 nM
[14] = Decrease of SK1 expression in human PAMSC cells at 100 nM after 24 hrs by Western blot analysis in presence of proteasomal inhibitor MG132; format: functional, cell-based
[15] = Decrease of SK1 expression in human PAMSC cells at 100 nM after 24 hrs by Western blot analysis; format: functional, cell-based

Compound: CCCCCCCCCCCCCCC[C@@H](O)[C@H](CO)NC(=S)Nc1cccc(F)c1
- inhibition [1]: Active
- Activity [2]: Active
- Activity [3]: Active

Compound: O=C(NCc1ccncc1)C12CC3CC(C1)CC(c1ccc(Cl)cc1)(C3)C2 [ABC-294640]
- Ki [4]: 10 µM

Compound: CCCCCCCCCCCCCCC[C@@H](O)[C@H](C)N
- Activity [5]: Active
- IC50 [6]: 766 µM
- Activity [7]: inactive
- IC50 [8]: 7.1 µM
- Activity [9]: Active

Compound: CCCCCCCCCCCCCC[C@@H](O)[C@@H](O)[C@H](CO)NC(=S)Nc1ccc(F)cc1
- inhibition [1]: 64.5%

Compound: CCCCCCCCCCCCC/C=C/[C@@H](O)[C@H](CO)NC(=S)Nc1ccc(F)cc1
- inhibition [1]: 79.2%

Compound: CCCCCCCCCCCCCCC[C@@H](O)[C@H](C)[N+](C)(C)C
- Activity [3]: Active

Compound: CCCCCCCCCCCCCC[C@H]1OC[C@H](NC(=S)Nc2c(F)c(F)c(F)c(F)c2F)[C@@H]1O
- Activity [3]: Active

Compound: CCCCCCCCCCCCC/C=C/[C@@H](O)[C@H](CO)NC(=S)Nc1ccc(C(F)(F)F)cc1
- inhibition [1]: Active

Compound: CCCCCCCCCCCCc1ccc(C(=O)N2CCC[C@H]2C(=N)N)cc1
- inhibition [10]: inactive
- inhibition [11]: 73.4%
- inhibition [12]: Active

Compound: CCCCCCCCCCCCCCC[C@@H](O)[C@H](CO)NC(=S)Nc1cccc(C(F)(F)F)c1
- inhibition [1]: 80%
- IC50 [6]: 21.8 µM
- Activity [2]: Active
- IC50 [8]: 69 µM
- Activity [9]: inactive

Compound: CCCCCCCCCCCCC/C=C\[C@@H](O)[C@@H](N)CO
- Activity [2]: Active
- Activity [3]: Active

Compound: Cc1cc(CS(=O)(=O)c2ccccc2)cc(OCc2ccc(CN3CCC[C@@H]3CO)cc2)c1
- inhibition [13]: inactive
- Activity [14]: inactive
- Activity [15]: Active

Compound: CCCCCCCCCCCCCCOCC(O)[C@H](C)N(C)C (single isomer, unassigned)
- IC50 [6]: 300 µM
- IC50 [8]: 27.8 µM

Compound: CCCCCCCCCCCCCC[C@@H](O)[C@@H](O)[C@H](CO)NC(=O)Nc1ccc(C(F)(F)F)cc1
- inhibition [1]: 53.9%
